Data set [1] in a line: Tmax in Balb-C mouse muscle at 5 mg/kg, po. The format is ADME, organism-based, Muscle tissue. More on the design: dose 5 mg/kg, route oral.
The next data set relates to UGT. Put plainly: Intrinsic clearance in human liver microsomes assessed as UGT-mediated glucuronidation after 30 mins by LC-MS/MS analysis. Particulars: read-out: CLH. The format is ADME, Microsome. In general terms: Liver microsomes are vesicles of endoplasmic reticulum, rich in cytochrome P450 enzymes.
A short description of data set [2]: Half life in Balb-C mouse plasma at 5 mg/kg, po. The format is ADME, organism-based. Also noted: dose 5 mg/kg, route oral.
Data set [3] in a line: Cmax in Balb-C mouse muscle at 5 mg/kg, po. Also noted: dose 5 mg/kg, route oral. The format is ADME, organism-based, Muscle tissue.
Data set [4] can be described thus: Cmax in Balb-C mouse plasma at 5 mg/kg, po. The format is ADME, organism-based. Also noted: dose 5 mg/kg, route oral.
Data set [5] in a line: AUC (0 to infinity) in Balb-C mouse muscle at 5 mg/kg, po. Also noted: time infinity, dose 5 mg/kg, route oral. The format is ADME, organism-based, Muscle tissue.
In the next data set the test system is HCT-116. The data set can be described thus: Antiproliferative activity against human HCT116 cells after 4 days by SRB method. The format is functional. Particulars: HCT-116, 96 h. In general terms: Sulforhodamine B stains cellular protein and so reports cell mass.
The nature of data set [6]: Half life in Balb-C mouse kidney at 5 mg/kg, po. The format is ADME, organism-based. More on the design: dose 5 mg/kg, route oral.
Data set [7] can be described thus: AUC (0 to infinity) in Balb-C mouse plasma at 5 mg/kg, po. The format is ADME, organism-based. Also noted: time infinity, dose 5 mg/kg, route oral.
Data set [8] in a line: Ratio of drug level in kidney to plasma of Balb-C mouse at 5 mg/kg, po. The format is ADME, organism-based. More on the design: dose 5 mg/kg, route oral.
Data set [9] is described as follows: Tmax in Balb-C mouse plasma at 5 mg/kg, po. The format is ADME, organism-based. Also noted: dose 5 mg/kg, route oral.
The next data set has as its system MDA-MB-468. The data set can be described thus: Antiproliferative activity against human MDA-MB-468 cells after 4 days by SRB method. The settings on record: MDA-MB-468, 96 h. The format is functional.
The nature of data set [10]: Half life in Balb-C mouse muscle at 5 mg/kg, po. The format is ADME, organism-based, Muscle tissue. Also noted: dose 5 mg/kg, route oral.
The nature of data set [11]: Binding affinity to HSP90 after 30 mins by ITC assay. In outline:
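Isothermal titration calorimetry at 25 °C with stirring at 1000 rpm. Ligands came from a 20 mM DMSO stock and were run in dialysis buffer with 1% DMSO. Ligand 10 µM in the cell, protein 100–200 µM in the syringe, 8–16 injections at 300 s spacing. One-site fit.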

Data set [12] in a line: AUC (0 to infinity) in Balb-C mouse kidney at 5 mg/kg, po. The format is ADME, organism-based. More on the design: time infinity, dose 5 mg/kg, route oral.
Data set [13] has as its target T1, Voltage-gated inwardly rectifying potassium channel KCNH2 (Homo sapiens, UniProt Q12809). The data set can be described thus: Displacement of [3H]-dofetilide from human ERG. (In general: Loss of bound radioactivity is the signal in a displacement assay; it reports binding, not function.)
Data set [14] can be described thus: Tmax in Balb-C mouse kidney at 5 mg/kg, po. The format is ADME, organism-based. Also noted: dose 5 mg/kg, route oral.
The nature of data set [15]: Cmax in Balb-C mouse kidney at 5 mg/kg, po. Also noted: dose 5 mg/kg, route oral. The format is ADME, organism-based.
For data set [16], the target named is Heat shock protein HSP 90-beta (Homo sapiens, UniProt P08238). Put plainly: Inhibition of fluorescently labeled VER51001 binding to full length human HSP90beta after 30 mins by fluorescence polarization assay.
Sequence of Heat shock protein HSP 90-beta (P08238 whole entry): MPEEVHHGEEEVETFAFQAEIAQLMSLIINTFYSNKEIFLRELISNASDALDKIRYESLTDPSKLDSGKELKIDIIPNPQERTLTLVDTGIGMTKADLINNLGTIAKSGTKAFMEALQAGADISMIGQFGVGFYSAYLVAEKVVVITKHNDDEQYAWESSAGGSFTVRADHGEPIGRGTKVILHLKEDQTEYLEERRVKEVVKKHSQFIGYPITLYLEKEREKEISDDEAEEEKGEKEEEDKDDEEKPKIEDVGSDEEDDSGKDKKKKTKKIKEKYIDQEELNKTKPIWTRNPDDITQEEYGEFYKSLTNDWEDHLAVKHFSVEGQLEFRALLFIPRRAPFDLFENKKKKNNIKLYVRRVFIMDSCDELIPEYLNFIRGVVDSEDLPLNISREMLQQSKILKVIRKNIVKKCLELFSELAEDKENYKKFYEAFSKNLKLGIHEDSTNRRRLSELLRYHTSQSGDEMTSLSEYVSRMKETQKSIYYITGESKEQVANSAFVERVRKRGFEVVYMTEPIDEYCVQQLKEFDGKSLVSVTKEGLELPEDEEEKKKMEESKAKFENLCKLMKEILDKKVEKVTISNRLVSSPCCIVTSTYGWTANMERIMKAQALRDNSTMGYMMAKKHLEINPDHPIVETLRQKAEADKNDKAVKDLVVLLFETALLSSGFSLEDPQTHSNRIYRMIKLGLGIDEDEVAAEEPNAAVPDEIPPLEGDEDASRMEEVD
The target of data set [17] is T1, Voltage-gated inwardly rectifying potassium channel KCNH2. Put plainly: Inhibition of human ERG expressed in HEK293 cells by voltage-clamp method. The format is cell-based.
A further data set relates to BT-474. The data set can be described thus: Antiproliferative activity against human BT474 cells after 4 days by SRB method. The format is functional. Particulars: BT-474, 96 h.
Data set [18] is described as follows: Ratio of drug level in muscle to plasma of Balb-C mouse at 5 mg/kg, po. The format is ADME, organism-based. More on the design: dose 5 mg/kg, route oral.

The structures appear in SMILES notation. “And” between values parts separate entries of the source, which are not always exact repeats. Identical values can stand only once.

T1 sequence (Q12809 whole entry): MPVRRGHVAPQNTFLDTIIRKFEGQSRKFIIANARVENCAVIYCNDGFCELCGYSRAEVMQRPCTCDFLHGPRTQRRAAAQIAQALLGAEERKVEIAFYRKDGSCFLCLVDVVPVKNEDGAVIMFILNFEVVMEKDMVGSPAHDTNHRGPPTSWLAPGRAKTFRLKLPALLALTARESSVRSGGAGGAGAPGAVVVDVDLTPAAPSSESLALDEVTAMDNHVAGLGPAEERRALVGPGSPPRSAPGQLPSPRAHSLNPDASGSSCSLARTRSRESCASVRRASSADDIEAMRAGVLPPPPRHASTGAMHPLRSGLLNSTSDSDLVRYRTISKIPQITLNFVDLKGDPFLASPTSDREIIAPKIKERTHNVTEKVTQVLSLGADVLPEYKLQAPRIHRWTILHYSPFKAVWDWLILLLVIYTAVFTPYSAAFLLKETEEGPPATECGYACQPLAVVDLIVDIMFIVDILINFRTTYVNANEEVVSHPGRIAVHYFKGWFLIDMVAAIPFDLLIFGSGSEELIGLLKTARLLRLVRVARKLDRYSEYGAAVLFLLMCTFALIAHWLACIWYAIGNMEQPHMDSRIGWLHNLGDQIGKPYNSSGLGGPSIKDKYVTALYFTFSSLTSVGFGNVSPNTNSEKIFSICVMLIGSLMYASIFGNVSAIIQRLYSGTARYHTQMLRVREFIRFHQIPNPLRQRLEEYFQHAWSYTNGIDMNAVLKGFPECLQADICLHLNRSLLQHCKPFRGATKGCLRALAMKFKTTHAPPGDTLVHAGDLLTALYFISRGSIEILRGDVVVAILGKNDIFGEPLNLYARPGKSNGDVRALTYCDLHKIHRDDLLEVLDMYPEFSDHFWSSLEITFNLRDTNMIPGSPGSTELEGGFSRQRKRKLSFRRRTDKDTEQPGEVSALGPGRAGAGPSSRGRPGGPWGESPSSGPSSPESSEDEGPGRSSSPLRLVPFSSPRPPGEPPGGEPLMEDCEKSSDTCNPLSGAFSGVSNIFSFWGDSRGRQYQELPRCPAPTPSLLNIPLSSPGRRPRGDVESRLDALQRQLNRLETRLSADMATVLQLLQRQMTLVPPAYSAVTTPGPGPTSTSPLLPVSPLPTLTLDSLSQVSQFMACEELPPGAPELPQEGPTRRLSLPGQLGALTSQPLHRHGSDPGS

The term Tmax denotes the time from dosing to the highest level. By half-life is commonly meant the time needed for the level to fall by half in the phase considered. A word on the Cmax: it is the highest concentration seen after dosing. What is called AUC(0-inf) is the area under the concentration-time curve extrapolated to infinity. Higher therefore signals high exposure. A word on the GI50: it is the concentration giving 50% growth inhibition. Read a low GI50 as more potent growth inhibition. Usually Kp stands for the ratio of the level in a tissue or fluid to that in plasma or blood. In general, Kd refers to the equilibrium constant for the complex coming apart. The term IC50 denotes the concentration needed to halve the response being measured. Higher therefore signals weaker potency in that assay. As usually defined, the Ki is the equilibrium dissociation constant of an inhibitor or competing ligand from its target. Lower therefore signals tighter binding. On to `COc1cc(Cl)c(-c2nc(SCC(=O)N(C)C)nc3[nH]cc(C#N)c23)cc1OC`, for which the Tmax in data set [1], in data set [9] and in data set [14] was 15 min each time. Also, in the data set on UGT, the microsomal CLint amounted to 4 µL/min/mg. Also, the half-life in [2] was 84 min; in [6], 72 min; in data set [10], 144 min. Also, the Cmax in data set [3] is 158 nM and 68 ng/mL; in data set [4], 553 nM and 239 ng/mL; in data set [15], 12.5 µM and 5390 ng/mL. Moreover, the figures for the AUC(0-inf) in data set [5], in data set [7] and in data set [12] were 231 ng·h/mL, 297 ng·h/mL and 6920 ng·h/mL, respectively. The GI50 in the data set with HCT-116 amounted to 32 nM; in the data set on MDA-MB-468, 30 nM; with BT-474 it was 34 nM. Besides, the Kp in data set [8] came out at 23.3; in [18], 0.8. Further, the Kd in [11] is < 3 nM. Besides, the IC50 in [13] and in data set [17] was > 30000 nM each time. For the same molecule, in data set [16], the Ki is < 1 nM.

For the origin of these results see ChEMBL document CHEMBL2157917, “Targeting conserved water molecules: design of 4-aryl-5-cyanopyrrolo[2,3-d]pyrimidine Hsp90 inhibitors using fragment-based screening and structure-based optimization” (Bioorg Med Chem, 2012).
